Consider 28 compounds from ChEMBL document CHEMBL3091406, “Design and synthesis of novel antimicrobials with activity against Gram-positive bacteria and mycobacterial species, including M. tuberculosis” (2013).

In brackets after ≈: the same amount, converted by molar mass.

Common to all, as to assay type: functional
Experiment [1] concerns Escherichia coli. Kind of experiment: Antibacterial activity against Escherichia coli […] by CLSI method.
The test system of experiment [2] is Bacillus cereus. Kind of experiment: Antibacterial activity against Bacillus cereus by CLSI method.
Experiment [3] relates to Mycolicibacterium smegmatis. Briefly: Antimycobacterial activity against Mycobacterium smegmatis.
Experiment [4] concerns Staphylococcus aureus. Briefly: Antibacterial activity against Staphylococcus aureus ATCC 29213 by CLSI method.
The test system of experiment [5] is Mycolicibacterium fortuitum. Kind of experiment: Antimycobacterial activity against Mycobacterium fortuitum. The method, boiled down: (§1)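 MIC in Middlebrook 7H9 broth with 10% OADC; strains from University of Wisconsin-La Crosse culture collection; rifampin as positive control; reported MIC is compiled from geometric means of three separate runs.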
The test system of experiment [6] is Mycobacterium tuberculosis. Briefly: Ratio of ethambutol MIC to compound MIC for Mycobacterium tuberculosis H37Rv after 7 days by BacTiter-Glo method.
In experiment [7] the test system is Mycobacterium avium. Kind of experiment: Antimycobacterial activity against Mycobacterium avium. The method, boiled down:
as §1

For experiment [8], the system named is Mycobacterium kansasii. Kind of experiment: Antimycobacterial activity against Mycobacterium kansasii. In short, it runs like this:
as §1

Experiment [9] relates to Mycobacteroides chelonae. Kind of experiment: Antimycobacterial activity against Mycobacterium chelonae. In short, it runs like this:
as §1

Experiment [10] deals with Mycobacterium tuberculosis. Briefly: Antimycobacterial activity against Mycobacterium tuberculosis H37Rv after 7 days by BacTiter-Glo method. Conditions: 168 h. In short, it runs like this:
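Strain H37Rv in 384-well plates, Middlebrook 7H12 broth with palmitate and 0.5% BSA; compounds diluted in medium to 2× final concentration; inoculum 1-2 × 10⁵ CFU/mL; amikacin positive control on every plate; 7 days at 37 °C, ~95% humidity; compound autofluorescence pre-read (ex 535/em 590 nm); BacTiter-Glo reagent added, 20 min room temperature, luminescence read.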

Experiment [11] relates to Mycobacterium intracellulare. Briefly: Antimycobacterial activity against Mycobacterium intracellulare. In short, it runs like this:
as §1

For experiment [12], the system named is Mycolicibacterium smegmatis. Kind of experiment: Ratio of rifampin MIC to compound MIC for Mycobacterium smegmatis.

A word on the MIC: it is the lowest concentration that inhibits growth of the organism. Low readings indicate a more susceptible organism, high ones a less susceptible organism. Take `CCOC(=O)/C=C\Sc1ccc(C(C)(C)C)cc1`: the minimum inhibitory concentration (MIC) is greater than 128 µg/mL in experiment [1], greater than 128 µg/mL in [2], 16 µg/mL (≈ 60.5 µM) in experiment [3] and greater than 128 µg/mL in experiment [4].
Regarding `CC(C)(C)c1ccc(C(=O)/C=C/C(=O)O)cc1`, the MIC was greater than 128 µg/mL in experiment [1], greater than 125 µg/mL in experiment [5], greater than 128 µg/mL in experiment [3] and 32 µg/mL (≈ 138 µM) in experiment [4].
`CC(C)(C)c1ccc(S/C=C\C(=O)NC2CC2)cc1`: the MIC in [1], in experiment [2], in experiment [3] and in [4] was greater than 128 µg/mL throughout.
Consider `CCOC(=O)/C=C\C(=O)c1ccc(C(C)(C)C)cc1`, for which the Ratio in experiment [6] was 1.5; in experiment [12], 8. Further, the MIC in experiment [1] is greater than 128 µg/mL; in experiment [5], 8 µg/mL (≈ 30.7 µM); in [7] it was 32 µg/mL (≈ 123 µM); in experiment [8], 64 µg/mL (≈ 246 µM); in experiment [9] it was 16 µg/mL (≈ 61.5 µM); in experiment [10] it was 0.8 µg/mL (≈ 3.07 µM). The MIC in [11] stood at 8 µg/mL (≈ 30.7 µM); in experiment [2], 8 µg/mL (≈ 30.7 µM); in [3], 8 µg/mL (≈ 30.7 µM); in experiment [4], 4 µg/mL (≈ 15.4 µM).
As to `CCOC(=O)/C=C/C(=O)c1ccc(C(C)(C)C)cc1`, the Ratio in [6] is reported as 1.5; in [12] it was 8. Also, the MIC in experiment [1] is greater than 128 µg/mL; in [5], 4 µg/mL (≈ 15.4 µM); in experiment [7], 16 µg/mL (≈ 61.5 µM); in experiment [8], 32 µg/mL (≈ 123 µM); in [9], 8 µg/mL (≈ 30.7 µM); in experiment [10], 0.8 µg/mL (≈ 3.07 µM). In addition, the MIC was 4 µg/mL (≈ 15.4 µM) in experiment [11], 4 µg/mL (≈ 15.4 µM) in experiment [2], 8 µg/mL (≈ 30.7 µM) in [3] and 2 µg/mL (≈ 7.68 µM) in [4].
Regarding `CCOC(=O)CCC(=O)c1ccc(C(C)(C)C)cc1`, the MIC in experiment [1], in experiment [5], in experiment [7], in experiment [8], in experiment [9] and in experiment [11] was greater than 128 µg/mL each time. Moreover, the MIC in [3] and in experiment [4] was greater than 128 µg/mL in each case.
On to `CCOC(=O)CCCc1ccc(C(C)(C)C)cc1`, for which the MIC was greater than 128 µg/mL in experiment [1]; 32 µg/mL (≈ 129 µM) in [5]; greater than 128 µg/mL in [7]; 128 µg/mL (≈ 515 µM) in experiment [8]; 32 µg/mL (≈ 129 µM) in experiment [9]; greater than 128 µg/mL in experiment [11]. Besides, the MIC in experiment [3] was 64 µg/mL (≈ 258 µM); in [4] it was greater than 128 µg/mL.
With `CC(C)=CCOC(=O)/C=C/C(=O)c1ccc(C(C)(C)C)cc1`, the MIC in [1] is greater than 128 µg/mL; in experiment [5], 64 µg/mL (≈ 213 µM); in experiment [7] it was greater than 128 µg/mL; in experiment [8], greater than 128 µg/mL; in experiment [9], 32 µg/mL (≈ 107 µM); in experiment [11], greater than 128 µg/mL. Besides, the MIC is greater than 128 µg/mL in experiment [3] and 0.5 µg/mL (≈ 1.66 µM) in experiment [4].
Take `CCOC(=O)/C=C/Cc1ccc(C(C)(C)C)cc1`: the MIC in experiment [1], in experiment [5], in experiment [7], in experiment [8], in [9] and in experiment [11] was greater than 128 µg/mL each time. Also, the MIC in experiment [3] is greater than 128 µg/mL; in [4], 16 µg/mL (≈ 64.9 µM).
With `CCOC(=O)c1ccccc1C(=O)c1ccc(C(C)(C)C)cc1`, the MIC in experiment [1], in experiment [5], in experiment [7], in experiment [8], in experiment [9] and in experiment [11] was greater than 128 µg/mL in each case. Besides, the MIC in experiment [3] and in experiment [4] was greater than 128 µg/mL throughout.
Regarding `CCOC(=O)/C=C\C(=O)c1cc2ccccc2s1`, the Ratio was 3 in experiment [6] and 16 in experiment [12]. Also, the minimum inhibitory concentration (MIC) stood at 128 µg/mL (≈ 492 µM) in [1]; 16 µg/mL (≈ 61.5 µM) in experiment [5]; 16 µg/mL (≈ 61.5 µM) in [7]; 8 µg/mL (≈ 30.7 µM) in [8]; 8 µg/mL (≈ 30.7 µM) in [9]; 0.4 µg/mL (≈ 1.54 µM) in experiment [10]. In addition, the minimum inhibitory concentration (MIC) in experiment [11] came to 4 µg/mL (≈ 15.4 µM); in [3], 4 µg/mL (≈ 15.4 µM); in experiment [4], 1 µg/mL (≈ 3.84 µM).
In the case of `CCOC(=O)CCSc1ccc(C(C)(C)C)cc1`, the MIC in experiment [1], in [5], in [7], in [8], in experiment [9] and in [11] was greater than 128 µg/mL each time. Further, the minimum inhibitory concentration (MIC) in experiment [2], in experiment [3] and in [4] was greater than 128 µg/mL in each case.
As for `CCOC(=O)C#CC(=O)c1ccc(C(C)(C)C)cc1`, the MIC in [1], in experiment [5], in experiment [7], in [8], in [9] and in experiment [11] was greater than 128 µg/mL in each case. The MIC in [2], in experiment [3] and in [4] was greater than 128 µg/mL each time.
Regarding `CCOC(=O)[C@@H]1C[C@H]1C(=O)c1ccc(C(C)(C)C)cc1`, the MIC in [1] is greater than 128 µg/mL; in experiment [5] it was 64 µg/mL (≈ 233 µM); in experiment [3] it was 16 µg/mL (≈ 58.3 µM); in experiment [4], 64 µg/mL (≈ 233 µM).
Regarding `CCOC(=O)[C@@H]1O[C@H]1C(=O)c1ccc(C(C)(C)C)cc1`, the MIC in [1] is greater than 128 µg/mL; in experiment [5], greater than 128 µg/mL; in experiment [3], 128 µg/mL (≈ 463 µM); in experiment [4] it was 32 µg/mL (≈ 116 µM).
Regarding `CC(C)(C)c1ccc(S/C=C\C(=O)O)cc1`, the MIC in experiment [1] is greater than 128 µg/mL; in experiment [2] it was 128 µg/mL (≈ 542 µM); in experiment [3] it was greater than 128 µg/mL; in experiment [4] it was greater than 128 µg/mL.
For the compound `O=C(O)/C=C\Sc1nc2ccccc2s1`, the MIC in [1], in [2], in experiment [3] and in experiment [4] was greater than 128 µg/mL throughout.
With `CC(C)(C)c1ccc(S/C=C\C(=O)OCC2CC2)cc1`, the minimal inhibitory concentration (MIC) in experiment [1] was greater than 128 µg/mL; in experiment [2], 128 µg/mL (≈ 441 µM); in experiment [3] it was 16 µg/mL (≈ 55.1 µM); in [4] it was greater than 128 µg/mL.
Regarding `CC(C)N(C(=O)/C=C\Sc1nc2ccccc2s1)C(C)C`, the MIC in [1], in [2], in experiment [3] and in [4] was greater than 128 µg/mL each time.
On to `CC(C)(C)c1ccc(S/C=C\C(=O)Nc2ccccc2)cc1`, for which the MIC in [1], in experiment [2], in experiment [3] and in experiment [4] was greater than 128 µg/mL each time.
Turning to `CN(C(=O)/C=C\Sc1ccc(C(C)(C)C)cc1)c1ccccc1`, the MIC in experiment [1] was greater than 128 µg/mL; in experiment [2], greater than 128 µg/mL; in [3] it was 32 µg/mL (≈ 98.3 µM); in [4], greater than 128 µg/mL.
Turning to `CNC(=O)/C=C\Sc1ccc(C(C)(C)C)cc1`, the MIC in experiment [1] is greater than 128 µg/mL; in experiment [2], 128 µg/mL (≈ 513 µM); in [3], greater than 128 µg/mL; in experiment [4], greater than 128 µg/mL.
Regarding `CN(C)C(=O)/C=C\Sc1ccc(C(C)(C)C)cc1`, the MIC was greater than 128 µg/mL in experiment [1], 16 µg/mL (≈ 60.7 µM) in experiment [2], 64 µg/mL (≈ 243 µM) in experiment [3] and greater than 128 µg/mL in [4].
Take `CC(C)N(C(=O)/C=C\Sc1ccc(C(C)(C)C)cc1)C(C)C`: the MIC is greater than 128 µg/mL in experiment [1], greater than 128 µg/mL in experiment [2], 64 µg/mL (≈ 200 µM) in experiment [3] and greater than 128 µg/mL in [4].
In experiment [10], `CC[C@@H](CO)NCCN[C@@H](CC)CO` [ETHAMBUTOL] gave a minimum inhibitory concentration (MIC) of 1.2 µg/mL (≈ 5.87 µM).
The same measure, in the same setting: under `NNC(=O)c1ccncc1` [ISONIAZID] stands 0.25 µg/mL (≈ 1.82 µM).
For the compound `CO[C@H]1/C=C/O[C@@]2(C)Oc3c(C)c(O)c4c(O)c(c(/C=N/N5CCN(C)CC5)c(O)c4c3C2=O)NC(=O)/C(C)=C\C=C\[C@H](C)[C@H](O)[C@@H](C)[C@@H](O)[C@@H](C)[C@H](OC(C)=O)[C@@H]1C` [RIFAMPIN], the MIC in [5] was 32 µg/mL (≈ 38.9 µM); in experiment [7], 2 µg/mL (≈ 2.43 µM); in [8], 0.5 µg/mL (≈ 0.608 µM); in experiment [9] it was 32 µg/mL (≈ 38.9 µM); in experiment [10] it was less than 0.03 µg/mL; in [11], 1 µg/mL (≈ 1.22 µM). Also, in experiment [3], the lowest concentration to inhibit growth (MIC) was 64 µg/mL (≈ 77.8 µM).
Take `CN(C)[C@@H]1C(O)=C(C(N)=O)C(=O)[C@@]2(O)C(O)=C3C(=O)c4c(O)cccc4[C@@](C)(O)[C@H]3C[C@@H]12` [TETRACYCLINE]: the MIC is 1 µg/mL (≈ 2.25 µM) in [1] and 0.25 µg/mL (≈ 0.563 µM) in experiment [4].
